APJ antagonist: antagonists of human APJ apelin receptor; P35414; CHO-K1 APJ beta-arrestin complementation, luminescence; inhibition, % at 20 µM; hit rate 0.32% among 330,000;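 active means inhibition above about 40% at 20 µM, limit read from the data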;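 further: cells challenged with 10 nM apelin-13 agonist together with compound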
APJ agonist: activates the human apelin receptor APJ; P35414; CHO-K1 APJ PathHunter beta-arrestin, luminescence; 0% DMSO wells, 100% apelin; activation, % at 20 µM; hit rate 0.11% among 330,000; AID 2520;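 active means activation more than six SD over the plate average, tested at 20 µM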
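Test system: CHO-K1 APJ beta-arrestin complementation cell line | Compound: Single test compound dose, 20 µM final, 1% DMSO | Incubation: Compound 90 min 25 °C, reagent 1 h | Measured by: beta-gal luminescence | Read-out basis: APJ–arrestin association signal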
CCR6 antag: blocks CCL20-driven beta-arrestin recruitment at human CCR6. hit rate 0.49% among 340,000. CHO-K1 CCR6 PathHunter beta-arrestin, luminescence, CCL20-stimulated. inhibition, % at 20 µM. P51684;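 active means compounds whose inhibition of the agonist-driven luminescence signal at 20 µM reaches about 50%, limit read from the data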;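 further: cells stimulated with CCL20 at 14 nM final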
CXCR6 block: blocks human CXCR6 beta-arrestin recruitment. O00574. CHO-K1 PathHunter CXCR6 beta-arrestin, luminescence. inhibition, % at 20 µM. hit rate 0.36% among 360,000. AID 602244; in the data active means inhibition above about 34%, passing the limit was not always enough;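 further: antagonist mode with CXCL16 agonist at 10 nM final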
EBI2 block: EBI2 (human) antagonism | P32249 | inhibition, % at 5 µM | hit rate 0.81% among 360,000 | EBI2 beta-arrestin recruitment, luminescence, 7a,25-OHC stimulated | AID 651636; in the data active means inhibition above about 38%;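 further: enzyme fragment complementation signal reports receptor beta-arrestin coupling in cells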
m5-HT2A agonist: agonists of mouse serotonin 5-HT2A receptor (HTR2A); P35363; AID 624169; CHO-K1 mHTR2A beta-arrestin complementation, luminescence; percent of 30 µM serotonin response; hit rate 0.66% among 360,000; activation, % at 7.6 µM;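 active means activation above a run cutoff, the mean activation of all tested compounds plus 3 SD, cut at about 14% in these data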
Target sequence (P35363 whole entry, looked up): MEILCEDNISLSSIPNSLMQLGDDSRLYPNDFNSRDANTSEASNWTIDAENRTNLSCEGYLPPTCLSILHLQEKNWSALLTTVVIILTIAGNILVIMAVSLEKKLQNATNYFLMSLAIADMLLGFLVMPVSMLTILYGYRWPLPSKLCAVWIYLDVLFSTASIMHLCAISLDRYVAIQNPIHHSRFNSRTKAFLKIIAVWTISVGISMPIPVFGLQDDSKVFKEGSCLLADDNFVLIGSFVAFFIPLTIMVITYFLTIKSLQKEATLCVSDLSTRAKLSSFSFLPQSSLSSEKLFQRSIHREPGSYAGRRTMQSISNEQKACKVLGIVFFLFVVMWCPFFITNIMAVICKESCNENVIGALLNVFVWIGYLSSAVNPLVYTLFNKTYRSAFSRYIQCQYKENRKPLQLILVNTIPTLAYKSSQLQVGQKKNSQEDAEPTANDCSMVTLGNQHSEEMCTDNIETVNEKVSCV
MOR ag counter: activates human mu opioid receptor in HTR2A counterscreen. U2OS OPRM1 beta-arrestin PathHunter, luminescence; DMSO 0%, DAMGO 9.3 µM 100%. AID 624380. shares compounds with m5-HT2A agonist. activation, % at 9.3 µM. hit rate 5.3% among 2,300;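 active means mean activation above the mean of DMSO-only wells plus 3 SD, cut at about 0.5% in these data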
HTR2A ag conf: mouse HTR2A agonism confirmed; shares compounds with m5-HT2A agonist; CHO-K1 PathHunter beta-arrestin recruitment, luminescence; DMSO 0%, 30 µM serotonin 100%; activation, % at 7.6 µM; hit rate 19% among 2,300; AID 624381;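 active means mean activation across triplicates above the hit threshold derived in the original primary screen, cut at about 15% in these data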
Of the large screens only hits and unclear results are named; the others gave an inactive call (follow-up assays come after a bar, where shown). In the library only some 2.1% were active in any assay of this set; here they are far more common.

COc1ccc(NC(=O)CN(c2ccc(C(C)C)cc2)S(=O)(=O)c2c(C)noc2C)cc1OC	m5-HT2A agonist 14.8 | MOR ag counter inactive | HTR2A ag conf inactive
COCC(C)n1c(C)cc(C(=O)COC(=O)c2cnc(Cl)c(Cl)c2)c1C (centres undefined)	m5-HT2A agonist 15 | MOR ag counter inactive | HTR2A ag conf inactive
Cn1c(CN2CCOCC2)nc2cc(NC(=O)c3ccc(F)cc3)ccc21	none
COc1ccc(-c2ccc3c(c2)S(=O)(=O)c2cccc(C(=O)O)c2C3=O)cc1OC	none
O=C(C[C@@H]1C/C=C\C[C@H](NC(=O)OCC2c3ccccc3-c3ccccc32)C(=O)OC[C@H]2CCCN2C1=O)N[C@H](CO)Cc1ccccc1	none
O=C(NC1CCSC1=O)c1ccc(Oc2ccc(F)cc2)nc1 (centres undefined)	none
COc1ccc(N2CCN(C(CNC(=O)C(=O)NCCCO)c3ccco3)CC2)cc1 (centres undefined)	none
Cc1nc2c([nH]1)C1(CCN(Cc3ccccc3)CC1)C(C#N)=C(N)O2	m5-HT2A agonist 33 | MOR ag counter inactive | HTR2A ag conf inactive
COc1cccc(-c2nc(NC(C)C)c3ccccc3n2)c1O	m5-HT2A agonist 46 | MOR ag counter inactive | HTR2A ag conf 48
COC(=O)c1ccccc1NC(=O)N1CCc2ccc(NC(=O)c3ccccn3)cc2C1	none
CCCCC(=O)N(C)c1c(CC)nc2c(OCCOc3ccccc3)cccn12	m5-HT2A agonist 25 (no result: APJ antagonist, APJ agonist, CCR6 antag) | MOR ag counter inactive | HTR2A ag conf inactive
CCCS(=O)(=O)NC(=O)C1(C)CCN1C(=O)Cc1ccc(-c2ccccc2)cc1 (centres undefined)	m5-HT2A agonist 17 (no result: APJ antagonist, APJ agonist, CCR6 antag) | MOR ag counter inactive | HTR2A ag conf inactive
Cc1ccc(OCCNC(=O)[C@H]2O[C@@H](n3ccc(=O)[nH]c3=O)[C@H](O)[C@@H]2O)cc1C	m5-HT2A agonist 43.5 (no result: APJ antagonist, APJ agonist, CCR6 antag) | MOR ag counter inactive | HTR2A ag conf inactive
CCOC(=O)c1[nH]c(C)c(C(=O)OCC(=O)N(Cc2ccccc2)C(C)C)c1C	m5-HT2A agonist 19.6 | MOR ag counter inactive | HTR2A ag conf inactive
Cc1cccc(C)c1NC(=O)N1CCN(c2nc3ccccc3s2)CC1	m5-HT2A agonist 39.1 | MOR ag counter inactive | HTR2A ag conf inactive
COc1cc(OC)cc(C(=O)NCC(=O)N2CCC(C)CC2)c1	m5-HT2A agonist 27.8 | MOR ag counter inactive | HTR2A ag conf inactive
O=C(O)CCCCCN1C(=O)/C(=C/c2cn(-c3ccccc3)nc2-c2cccs2)SC1=S	none (no result: APJ antagonist, APJ agonist)
COc1ccc(C(=O)O)cc1S(=O)(=O)N1CCN(Cc2ccc3c(c2)OCO3)CC1	none
C=CCN1CCc2c(cc(O)c(O)c2Cl)C(c2ccccc2)C1 (centres undefined)	m5-HT2A agonist 60 | MOR ag counter inactive | HTR2A ag conf 148
COc1ccc2[nH]c(C)c(CCNC(=S)Nc3ccccc3C)c2c1	m5-HT2A agonist 16.5 | MOR ag counter inactive | HTR2A ag conf inactive
O=C([C@H](Cc1ccccc1)NS(=O)(=O)c1ccc(Cl)cc1)N1CC[C@@]2(O)CCCC[C@H]2C1	m5-HT2A agonist 17 | MOR ag counter inactive | HTR2A ag conf inactive
CC(C)Cc1ccc(CN2CCCC(NC(=O)c3ccoc3)C2)cc1 (centres undefined)	none
COc1ccc(CCNc2ccncn2)cc1	none
COc1ccc2oc(=O)c(C(=O)N3CCN(c4ccc(F)cc4)CC3)cc2c1	none
Cc1ccccc1/C=N/Nc1ccnc2cc(Cl)ccc12	none (no result: APJ antagonist, APJ agonist)
COc1ccc(NC(=O)CSc2nc3ccccc3c(=O)n2CCCN2CCC(C)CC2)c(OC)c1	m5-HT2A agonist 61 | MOR ag counter inactive | HTR2A ag conf 18
Cc1cccc(C(=O)N2CCN(c3ccc([N+](=O)[O-])c(NCc4ccco4)c3)CC2)c1	none
O=C(c1ccc(F)cc1F)N1CCN(c2ncccn2)CC1	none
O=C(O)/C=C/C(=O)Nc1ccc2c(c1)NC(=O)CO2	none
O=C(Nc1ccccn1)c1ccc(S(=O)(=O)N2CCCCCC2)cc1	m5-HT2A agonist 15 | MOR ag counter inactive | HTR2A ag conf inactive
CCCCNc1c(-c2ccc(SC(C)CC)c(OC)c2)nc2ccc(Cl)cn12 (centres undefined)	none
Cc1ccc(OCCNCc2ccccc2)c(C)c1	none
CC(C)NC(=O)c1onc(CSc2ccc(F)c(F)c2)c1C(=O)O	none
Nc1ccn(Cc2cccc(F)c2)n1	none
N#CCC(=N)N1CCN(c2cccc(Cl)c2)CC1	m5-HT2A agonist 15.1 | MOR ag counter inactive | HTR2A ag conf inactive
Cc1ccccc1NC(=O)c1cccc(NC(=O)c2ccco2)c1	m5-HT2A agonist 15 | MOR ag counter inactive | HTR2A ag conf inactive
CC(=O)Nc1ccc(OCC(O)CN2CCN(S(=O)(=O)c3ccc(NC(C)=O)cc3)CC2)cc1 (centres undefined)	none
CC1CCN(C(=O)CSc2nnc3ccc(-c4cccnc4)nn23)CC1	none
O=[N+]([O-])c1cccc(S(=O)(=O)NCCc2cn3ccccc3n2)c1	m5-HT2A agonist 15 | MOR ag counter inactive | HTR2A ag conf inactive
CCCCNS(=O)(=O)c1ccc(NS(=O)(=O)c2c(C)cc(C)cc2C)cc1	m5-HT2A agonist 18 | MOR ag counter inactive | HTR2A ag conf inactive
O=C(Nc1ccccc1Cl)N1CCN(c2ccc3nnc(-c4ccccc4)n3n2)CC1	none
COc1ccc2c(c1)CCCC21NC(=O)N(CC(=O)NCc2cccs2)C1=O (centres undefined)	m5-HT2A agonist 19.4 | MOR ag counter inactive | HTR2A ag conf inactive
CCOc1ccc(N(C)S(=O)(=O)c2csc(C(N)=O)c2)cc1	none
COC(=O)[C@H](Cc1ccc(O)cc1)NC(=O)Cn1cnc2c(OCc3ccccc3)ncnc21	m5-HT2A agonist 15 | HTR2A ag conf inactive
CC1CCCC(C)N1C(=O)COC(=O)CSc1ccc(C(N)=O)cc1[N+](=O)[O-] (centres undefined)	m5-HT2A agonist 16 | MOR ag counter inactive | HTR2A ag conf inactive
CCCCC(c1nnnn1CC1CCCO1)N1CCN(c2nc3ccccc3s2)CC1 (centres undefined)	m5-HT2A agonist 16 (no result: APJ antagonist, APJ agonist) | MOR ag counter inactive | HTR2A ag conf inactive
CN(C)S(=O)(=O)c1cccc(NC(=O)C2Cc3ccccc3CN2C(=O)c2ccccc2)c1 (centres undefined)	none
CSc1nc(C)c(C(=O)Nc2ccccc2)c(-c2ccco2)c1C#N	m5-HT2A agonist 16 | MOR ag counter inactive | HTR2A ag conf inactive
Cc1n[nH]c(C)c1Sc1ccccc1[N+](=O)[O-]	none
N#Cc1cc(Sc2ccccn2)c([N+](=O)[O-])cc1C#N	m5-HT2A agonist 17.3 | MOR ag counter inactive | HTR2A ag conf inactive
COc1ccc(-n2c(C)cc(=O)[nH]c2=O)cc1	m5-HT2A agonist 18 | MOR ag counter inactive | HTR2A ag conf inactive
CCOC(=O)c1c(NC(C)=O)sc2c(O)c(CN3CCN(CC)CC3)ccc12	none
CCCCNC(=O)c1nc(-c2cc3ccccc3[nH]2)oc1-c1cccc(C(F)(F)F)c1	m5-HT2A agonist 16.2 (no result: APJ antagonist, APJ agonist, CCR6 antag, CXCR6 block) | MOR ag counter 0.7 | HTR2A ag conf inactive
